Data: ChEMBL document CHEMBL4145562, “Bioactivity-Guided Isolation of Potential Antidiabetic and Antihyperlipidemic Compounds from Trigonella stellata” (J Nat Prod, 2018)
Active and inactive are the calls of the source. No cut-off for these calls is given here.

Columns and labels:
Type in all cases: cell-based
[1] = molecular target: T1, Peroxisome proliferator-activated receptor alpha (Homo sapiens) (UniProt Q07869); test: Agonist activity at PPARalpha (unknown origin) expressed in human HepG2 cells cotransfected with PPRE X3-tk at 1.45 ug/ml after 24 hrs by luciferase reporter gene assay relative to control
T1 sequence (whole entry): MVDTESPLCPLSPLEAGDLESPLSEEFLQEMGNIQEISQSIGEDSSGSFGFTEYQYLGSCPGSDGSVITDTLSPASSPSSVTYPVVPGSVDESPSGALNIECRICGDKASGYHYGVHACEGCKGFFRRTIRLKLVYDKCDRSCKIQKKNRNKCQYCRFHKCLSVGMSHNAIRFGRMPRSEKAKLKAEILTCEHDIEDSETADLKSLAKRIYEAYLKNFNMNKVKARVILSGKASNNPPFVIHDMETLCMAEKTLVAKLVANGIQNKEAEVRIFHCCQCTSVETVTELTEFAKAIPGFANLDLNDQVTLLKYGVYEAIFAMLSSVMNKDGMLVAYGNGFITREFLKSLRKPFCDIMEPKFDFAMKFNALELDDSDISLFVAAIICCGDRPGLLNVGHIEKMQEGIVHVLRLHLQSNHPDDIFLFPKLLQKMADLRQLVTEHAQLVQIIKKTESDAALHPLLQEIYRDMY
Outline: (§1)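 HepG2 cells grown in DMEM with 10% FBS, penicillin and streptomycin, then electroporated (160 V, single 70 ms pulse) with pSG5-PPARα plus PPRE X3-tk-luc plasmids (25 μg/1.5 mL cell suspension). Cells were plated at 5 × 10^4/well and grown 24 h, then treated for 24 h and lysed. Luciferase activity was reported as fold induction over vehicle control.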

[2] = molecular target: T1, Peroxisome proliferator-activated receptor alpha (Homo sapiens); test: Agonist activity at PPARalpha (unknown origin) expressed in human HepG2 cells cotransfected with PPRE X3-tk at 25 ug/ml after 24 hrs by luciferase reporter gene assay relative to control; outline: as §1
[3] = molecular target: T1, Peroxisome proliferator-activated receptor alpha (Homo sapiens); test: Agonist activity at PPARalpha (unknown origin) expressed in human HepG2 cells cotransfected with PPRE X3-tk at 50 ug/ml after 24 hrs by luciferase reporter gene assay relative to control; outline: as §1
[4] = molecular target: T2, Peroxisome proliferator-activated receptor gamma (Homo sapiens) (UniProt P37231); test: Agonist activity at PPARgamma (unknown origin) expressed in human HepG2 cells cotransfected with PPREaP2-tk at 12.5 ug/ml after 24 hrs by luciferase reporter gene assay relative to control
T2 sequence (whole entry): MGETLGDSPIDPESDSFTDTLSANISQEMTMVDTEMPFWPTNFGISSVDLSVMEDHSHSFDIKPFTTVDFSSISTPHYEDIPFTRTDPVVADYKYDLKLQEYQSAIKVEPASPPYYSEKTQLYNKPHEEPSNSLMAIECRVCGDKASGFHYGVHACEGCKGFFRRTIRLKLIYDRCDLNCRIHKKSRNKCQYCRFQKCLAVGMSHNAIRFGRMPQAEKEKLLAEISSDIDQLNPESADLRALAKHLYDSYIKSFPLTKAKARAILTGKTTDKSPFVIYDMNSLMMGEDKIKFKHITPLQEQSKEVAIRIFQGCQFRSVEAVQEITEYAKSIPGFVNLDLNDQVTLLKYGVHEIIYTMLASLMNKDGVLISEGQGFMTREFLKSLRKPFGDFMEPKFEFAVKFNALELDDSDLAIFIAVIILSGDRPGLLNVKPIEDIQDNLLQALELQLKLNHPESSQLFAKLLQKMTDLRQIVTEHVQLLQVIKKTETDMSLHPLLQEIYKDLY
Outline: (§2)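 Rat PPARγ (pCMV-rPPARγ) was co-electroporated with the pPPREaP2-tk-luc reporter (25 μg/1.5 mL cell suspension; 160 V, one 70 ms pulse) into HepG2 cells kept in DMEM/10% FBS with antibiotics. Cells were seeded at 5 × 10^4/well for 24 h, then exposed to samples for 24 h. Luciferase was read in lysates and expressed as fold induction relative to vehicle.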

[5] = molecular target: T1, Peroxisome proliferator-activated receptor alpha (Homo sapiens); test: Agonist activity at PPARalpha (unknown origin) expressed in human HepG2 cells cotransfected with PPRE X3-tk at 12.5 ug/ml after 24 hrs by luciferase reporter gene assay relative to control; outline: as §1
[6] = molecular target: T2, Peroxisome proliferator-activated receptor gamma (Homo sapiens); test: Agonist activity at PPARgamma (unknown origin) expressed in human HepG2 cells cotransfected with PPREaP2-tk at 50 ug/ml after 24 hrs by luciferase reporter gene assay relative to control; outline: as §2
[7] = molecular target: T2, Peroxisome proliferator-activated receptor gamma (Homo sapiens); test: Agonist activity at PPARgamma (unknown origin) expressed in human HepG2 cells cotransfected with PPREaP2-tk at 25 ug/ml after 24 hrs by luciferase reporter gene assay relative to control; outline: as §2

Compound: CC(C)(Oc1ccc(C2CC2(Cl)Cl)cc1)C(=O)O (centres undefined)
- fold change (FC) [1]: 2.2

Compound: COc1ccc2c(c1)OC(OC)C(c1ccc(O)cc1O)[C@H]2O (single isomer, unassigned)
- fold change (FC) [2]: 2
- Activity [3]: inactive
- Activity [4]: inactive
- fold change (FC) [5]: 1.93
- Activity [6]: inactive
- Activity [7]: inactive

Compound: COc1ccc2c(c1)OC[C@@H](c1ccc(O[C@@H]3O[C@H](CO)[C@@H](O)[C@H](O)[C@H]3O)cc1O)[C@@H]2O
- fold change (FC) [2]: 1.32
- fold change (FC) [3]: 1.67
- fold change (FC) [4]: 1.22
- fold change (FC) [5]: 1.14
- fold change (FC) [6]: 1.74
- fold change (FC) [7]: 1.36

Compound: COc1ccc2c(c1)OC[C@H](c1ccc(O)cc1O)[C@H]2O
- fold change (FC) [2]: 1.88
- fold change (FC) [3]: 2.25
- Activity [4]: inactive
- fold change (FC) [5]: 1.29
- Activity [6]: inactive
- Activity [7]: inactive

Compound: O=c1cc(-c2ccc(O)cc2)oc2cc(O)ccc12
- Activity [2]: inactive
- Activity [3]: inactive
- Activity [4]: inactive
- Activity [5]: inactive
- Activity [6]: inactive
- Activity [7]: inactive

Compound: C[C@@H]1O[C@@H](O[C@H]2[C@H](O[C@H]3[C@H](O[C@H]4CC[C@@]5(C)[C@@H](CC[C@]6(C)[C@@H]5CC=C5[C@@H]7CC(C)(C)C[C@@H](O)[C@]7(C)CC[C@]56C)[C@@]4(C)CO)O[C@H](C(=O)O)[C@@H](O)[C@@H]3O)O[C@H](CO)[C@H](O)[C@@H]2O)[C@H](O)[C@H](O)[C@H]1O
- Activity [2]: inactive
- Activity [3]: inactive
- fold change (FC) [4]: 1.22
- Activity [5]: inactive
- fold change (FC) [6]: 1.79
- fold change (FC) [7]: 1.36

Compound: O=C(O)CCc1ccccc1O[C@@H]1O[C@H](CO)[C@@H](O)[C@H](O)[C@H]1O
- Activity [2]: inactive
- Activity [3]: inactive
- Activity [4]: inactive
- Activity [5]: inactive
- Activity [6]: inactive
- Activity [7]: inactive

Compound: O=C(O)c1ccc(O)cc1
- Activity [2]: inactive
- Activity [3]: inactive
- fold change (FC) [4]: 1
- Activity [5]: inactive
- fold change (FC) [6]: 1.35
- fold change (FC) [7]: 0.9

Compound: C[C@@H]1O[C@@H](Oc2cc(O)c3c(=O)c(O[C@@H]4O[C@@H](C)[C@H](O)[C@@H](O)[C@H]4O)c(-c4ccc(O)c(O)c4)oc3c2)[C@H](O)[C@H](O)[C@H]1O
- Activity [2]: inactive
- Activity [3]: inactive
- Activity [4]: inactive
- Activity [5]: inactive
- Activity [6]: inactive
- Activity [7]: inactive
